Active and inactive are the calls of the source. No cut-off for these calls is given here.
How the values were obtained:
[1] = target: T1, GABA-A receptor; alpha-1/beta-2/gamma-2 (Homo sapiens) (UniProt P14867+P47870+P18507); experiment: Allosteric modulation of human GABAA alpha-1-beta-2-gamma-2 receptor expressed in Xenopus laevis assessed as enhancement of [3H]flunitrazepam binding up to 10 uM
[2] = target: T2, 5-hydroxytryptamine receptor 3A (Homo sapiens) (UniProt P46098); experiment: Displacement of [3H]GR65630 from 5HT3A receptor expressed in Xenopus oocyte
T2 sequence (whole entry): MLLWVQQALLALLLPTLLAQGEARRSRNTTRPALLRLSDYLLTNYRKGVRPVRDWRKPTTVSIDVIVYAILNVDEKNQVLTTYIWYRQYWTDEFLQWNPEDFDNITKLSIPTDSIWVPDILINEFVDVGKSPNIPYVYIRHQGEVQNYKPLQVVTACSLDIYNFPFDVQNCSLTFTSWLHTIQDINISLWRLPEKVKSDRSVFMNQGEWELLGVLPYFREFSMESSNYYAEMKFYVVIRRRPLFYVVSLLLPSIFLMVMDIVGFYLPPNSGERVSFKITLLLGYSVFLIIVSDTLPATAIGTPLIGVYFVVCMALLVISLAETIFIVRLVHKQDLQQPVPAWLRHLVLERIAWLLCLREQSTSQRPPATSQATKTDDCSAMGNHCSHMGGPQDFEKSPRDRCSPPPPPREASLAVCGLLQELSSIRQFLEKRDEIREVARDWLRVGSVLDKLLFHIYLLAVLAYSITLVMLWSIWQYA

[3] = target: T2, 5-hydroxytryptamine receptor 3A (Homo sapiens); experiment: Inhibition of 5HT3A receptor expressed in Xenopus oocyte at 9 uM
Summary of the method: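 Oocytes injected with ~50 ng human 5-HT3A cRNA. Two-electrode voltage clamp at −50 mV, room temperature, ND96. Compound was pre-applied for 30 s, then co-applied with 100 μM 5-HT for 30 s. Peak current was expressed as a percentage of the mean of the flanking 100 μM 5-HT control currents. Fixed compound concentration of 9 μM.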

[4] = target: T1, GABA-A receptor; alpha-1/beta-2/gamma-2 (Homo sapiens); experiment: Agonist activity at human GABA-A alpha-1-beta-2-gamma-2 receptor expressed in Xenopus laevis assessed as increase in channel current at 10 uM by electrophysiology relative to control; type: functional
[5] = test system: Xenopus laevis; experiment: Anesthetic potency in Xenopus laevis; type: functional, organism-based
[6] = Inhibition of Torpedo nAChR expressed in Xenopus oocyte assessed as inhibition of ACh-induced channel current
[7] = target: T1, GABA-A receptor; alpha-1/beta-2/gamma-2 (Homo sapiens); experiment: Agonist activity at human GABA-A alpha-1-beta-2-gamma-2 receptor expressed in Xenopus laevis assessed as increase in channel current at 5 uM by electrophysiology relative to control; type: functional
[8] = target: T1, GABA-A receptor; alpha-1/beta-2/gamma-2 (Homo sapiens); experiment: Agonist activity at human GABAA alpha-1-beta-2-gamma-2 mutant receptor expressed in Xenopus laevis assessed as increase in channel current at 5 uM by electrophysiology relative to control; type: functional
Summary of the method: (§1)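 Oocytes expressing human α1β2(M286W)γ2L GABA-A receptor. Two-electrode voltage clamp at −50 mV, room temperature, ND96 pH 7.5. […] Applications lasted 15–20 s with ~3 min washes.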

[9] = target: T1, GABA-A receptor; alpha-1/beta-2/gamma-2 (Homo sapiens); experiment: Agonist activity at human GABAA alpha-1-beta-2-gamma-2 mutant receptor expressed in Xenopus laevis assessed as increase in channel current at 10 uM by electrophysiology relative to control; type: functional; summary of the method: as §1
[10] = species on record: Homo sapiens; experiment: Agonist activity at human GABA-A alpha-1-beta-2-gamma-2 receptor expressed in Xenopus laevis assessed as increase in channel current at saturated concentration by electrophysiology relative to control; type: functional
[11] = test system: Torpedo; experiment: Binding affinity to Torpedo nAChR assessed as photoincorporation in to membrane; type: cell membranes; conditions: tested as the 3H-labelled form
Summary of the method: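 Torpedo californica nAChR-rich membranes at 2 mg/mL in Torpedo saline pH 7.0 with 1 mM oxidized glutathione. Incubated 40 min at room temperature with 0.3 μM tritiated probe, ± carbamylcholine, proadifen, tetracaine or PCP, then irradiated at 365 nm for 30 min on ice. Subunits separated by SDS-PAGE. Incorporation measured by fluorography and by scintillation counting of excised bands (two parallel labelings).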

[12] = target: T1, GABA-A receptor; alpha-1/beta-2/gamma-2 (Homo sapiens); experiment: Allosteric modulation of human GABAA alpha-1-beta-2-gamma-2 receptor expressed in Xenopus laevis assessed as enhancement of [3H]mucimol binding up to 10 uM
[13] = target: T2, 5-hydroxytryptamine receptor 3A (Homo sapiens); experiment: Inhibition of 5HT3A receptor expressed in Xenopus oocyte at 20 uM

CCOC(=O)c1cncn1[C@H](C)c1ccccc1
Activity [1]: Active
Activity [2]: inactive

CCOC(=O)c1cncn1[C@H](C)c1ccc(C2(C(F)(F)F)N=N2)cc1
inhibition [3]: 34%
Imax [4]: 0.73%
EC50 [5]: 17.1 µM
IC50 [6]: 11.3 µM

CCOC(=O)c1cncn1[C@@H](C)c1ccc(C2(C(F)(F)F)N=N2)cc1
inhibition [3]: 29%
fold change (FC) [7]: 2.2
fold change (FC) [8]: 1.8
Imax [4]: 0.9%
fold change (FC) [4]: 3
EC50 [5]: 4.9 µM
fold change (FC) [9]: 2.2
IC50 [6]: 4.7 µM

CCOC(=O)c1cncn1C(C)c1ccc(C2(C(F)(F)F)N=N2)cc1 (stereo unspecified)
Activity [10]: 1.3%
Activity [11]: Active
Activity [12]: inactive
inhibition [13]: 1.7%
IC50 [6]: 4.1 µM
Activity [1]: inactive
Activity [2]: inactive

Reference: ChEMBL document CHEMBL1268870 (J Med Chem, 2010)
